The text below walks through data of ChEMBL document CHEMBL1123098, “Activity of platinum(II) intercalating agents against murine leukemia L1210” (J Med Chem, 1985).

In one assay the test system is L1210. Nature of the assay: Growth inhibition of L1210 leukemia was determined in culture. Type of assay: functional, cell-based, Mus musculus. The essentials: (§1)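 L1210 cells were grown in Minimum Essential Medium with 15% fetal calf serum, 2 mM glutamine and gentamycin, at 37 °C without agitation under 5% O2-10% CO2. Drug was diluted in sterile water and added to 5 × 10^4 cells/mL, with water-only controls. Exposure was continuous for 48 h, or in some cases a 2-h pulse followed by 48-h incubation. Cells were Coulter-counted and growth as % of control was plotted against concentration. IC50 is the mean of at least two determinations.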
For “(Thiophenolato)(2,2':6',2''-terpyridine)platinum (II) Chloride Monohydrate”, the IC50 stood at 6 µM.

The test system of another assay is L1210. Nature of the assay: Growth inhibition of L1210 murine leukemia cells determined in culture. It counts as functional, cell-based, Mus musculus. The essentials:
as §1
As to “(4-methylThiophenolato)(2,2':6',2''-terpyridine)platinum (II) Chloride Dihydrate”, the IC50 turned out to be 12 µM.
On the same count and under the same terms, the same measure for “(4-AmmonioThiophenolato)(2,2':6',2''-terpyridine)platinum (II) dichloride Dihydrate”: 32 µM; for “(4-BromoThiophenolato)(2,2':6',2''-terpyridine)platinum (II) Chloride Dihydrate”: 9 µM.
As for “(1,4-Diaminebutane) ([2,2']Bipyridinyl)platinum (II) dichloride”, the half-inhibitory concentration (IC50) was over 500 µM.
Still for that read-out and setting: the same measure for “(Ethylenediamine) ([2,2']Bipyridinyl)platinum (II) dichloride Dihydrate”: 33 µM; for “(1,3-Diaminepropane) ([2,2']Bipyridinyl)platinum (II) dichloride Pentahydrate”: 9 µM.
“(2-methyloxyThiophenolato)(2,2':6',2''-terpyridine)platinum (II) Chloride Trihydrate”: the IC50 stood at 10 µM.
Same read-out and setting: in the case of “(4-ChloroThiophenolato)(2,2':6',2''-terpyridine)platinum (II)DiChloro Trihydrate” it was 9 µM; in that of “(Ethylenediamine)(1,10-phenanthroline)-platinum (II) dichloride Dihydrate”, 2 µM.
Same read-out and setting: in the case of “(1,3-Diaminopropane)(1,10-phenanthroline)-platinum (II) dichloride Dihydrate” it was 14 µM; in that of “(Ethylenediamine)3,4,7,8-tetramethyl-1,10-phenanthroline)platinum (II) dichloride Dihydrate Dihydrate”, 0.7 µM; in that of “(1,3-Diaminopropane)(1,10-phenanthroline)-platinum (II) dichloride Monohydrate”, 1 µM.
“(4-methyloxyThiophenolato)(2,2':6',2''-terpyridine)platinum (II) Chloride Trihydrate” displayed an IC50 of 9 µM.
With “(1,3-Diamine-2-hydroxypropane) ([2,2']Bipyridinyl)platinum (II) dichloride”, the IC50 amounted to 43 µM.
Still for that read-out and setting: the same measure for “(1-Thionaphthalato) (2,2':6',2''-terpyridine)platinum (II) dichloride Dihydrate”: 5 µM; for “(2,2':6',2''-terpyridine)platinum (II) dichloride Trihydrate”: 450 µM; for DICHLORODIPHENYLPLATINUM TRIHYDRATE: 23 µM.
“(1,3-Diamino-2-hydroxypropane)(3,4,7,8-tetramethyl-1,10-phenanthroline)platinum (II) dichloride Dihydrate” returned an IC50 of 5 µM.
For “(1,4-Diamino-butane)(3,4,7,8-tetramethyl-1,10-phenanthroline)platinum (II) dichloride”, the IC50 was 50 µM.
In turn, “(1,4-Diaminobutane)(1,10-phenanthroline)-platinum (II) dichloride Monohydrate” returned an IC50 of 110 µM.

Broadly, the IC50 is the midpoint of a concentration-inhibition curve.
